Calls of active or inactive are those of the source. The calls are words filed in the database; no cut-off is given here.
Legend:
[1] = Cytotoxicity against DM1-patient derived myotubes assessed as change in cellular morphology at 5 uM measured after 48 hrs; conditions: human, myotube
How it was run: (§1)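 Cell morphology of DM1 patient-derived myotubes inspected during 48 h splicing treatment at 5 μM; agents altering morphology were re-tested at 1 μM.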

[2] = Drug localization in nucleus of DM1-patient derived myotubes at 5 uM measured after 24 hrs by live-cell fluorescence microscopy; assay type: ADME, subcellular; conditions: human, myotube
How it was run: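 DM1 patient myotubes bearing 1300 r(CUG) repeats given 5 μM agent; subcellular localization followed via intrinsic fluorescence of the H RNA-binding modules.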

r(CUG) repeat expansion [3] = test: Binding affinity to r(CUG)exp RNA repeat in DM1-patient derived myotubes assessed as improvement in MBNL1 exon 5 splicing defect at 1 uM measured after 48 hrs by RT-qPCR analysis relative to control; conditions: Homo sapiens, Myotube
How it was run: (§2)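 DM1 patient-derived myotubes (1300 r(CUG) repeats) treated 48 h, then MBNL1 exon 5 splicing rescue measured. Single-dose screens at 5 μM or 1 μM, where 1 μM was used if 5 μM altered morphology, n = 3. Dose–response also run, n = 6. SD shown; one-way ANOVA.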

r(CUG) repeat expansion [4] = test: Binding affinity to r(CUG)12 RNA repeat (unknown origin) measured after 10 mins by fluorescence assay; assay type: nucleic-acid assay
r(CUG) repeat expansion [5] = test: Binding affinity to 5'-biotinylated r(CUG)12 RNA repeat (unknown origin) assessed as disruption of r(CUG)12-His-tagged MBNL1 complex formation preincubated for 15 mins followed by MBNL1 addition and measured after 15 mins by TR-FRET assay; assay type: nucleic-acid assay
r(CUG) repeat expansion [6] = test: Binding affinity to r(CUG)exp RNA repeat in DM1-patient derived myotubes assessed as improvement in MBNL1 exon 5 splicing defect at 5 uM measured after 48 hrs by RT-qPCR analysis relative to control; conditions: Homo sapiens, Myotube; how it was run: as §2
[7] = Cytotoxicity against DM1-patient derived myotubes assessed as change in cellular morphology at 1 uM measured after 48 hrs; conditions: human, myotube; how it was run: as §1

Row | Drug uptake [2] | Activity (r(CUG) repeat expansion [3]) | EC50 (r(CUG) repeat expansion [4]) | IC50 (r(CUG) repeat expansion [5]) | Activity (r(CUG) repeat expansion [6]) | SMILES | Activity [1] | Activity [7]
1 | Active |  |  |  |  | CNCCCCN(CC(=O)N(CCN)CC(=O)N(CCCNC(=O)CCCOc1cccc(-c2nc3ccc(-c4nc5cc(N6CCN(C)CC6)ccc5[nH]4)cc3[nH]2)c1)CC(N)=O)C(=O)CN(Cc1ccccc1)C(=O)CN(C)C(=O)CCCOc1cccc(-c2nc3ccc(-c4nc5cc(N6CCN(C)CC6)ccc5[nH]4)cc3[nH]2)c1 | Non-Toxic | 
2 | Active |  |  |  |  | CCCN(CC(=O)N(CCCNC(=O)CCCOc1cccc(-c2nc3ccc(-c4nc5cc(N6CCN(C)CC6)ccc5[nH]4)cc3[nH]2)c1)CC(N)=O)C(=O)CN(CCO)C(=O)CN(CCN)C(=O)CN(CCN1CCOCC1)C(=O)CCCOc1cccc(-c2nc3ccc(-c4nc5cc(N6CCN(C)CC6)ccc5[nH]4)cc3[nH]2)c1 | Non-Toxic | 
3 | Active |  |  |  |  | COCCN(CC(=O)N(CCCNC(=O)CCCOc1cccc(-c2nc3ccc(-c4nc5cc(N6CCN(C)CC6)ccc5[nH]4)cc3[nH]2)c1)CC(N)=O)C(=O)CN(CCN)C(=O)CN(Cc1ccc(OC)cc1)C(=O)CN(CCN)C(=O)CCCOc1cccc(-c2nc3ccc(-c4nc5cc(N6CCN(C)CC6)ccc5[nH]4)cc3[nH]2)c1 | Non-Toxic | 
4 | Active | Active |  |  |  | CNCCCCN(CC(=O)N(CCCCNC)CC(=O)N(CCN)CC(=O)N(CCCNC(=O)CCCOc1cccc(-c2nc3ccc(-c4nc5cc(N6CCN(C)CC6)ccc5[nH]4)cc3[nH]2)c1)CC(N)=O)C(=O)CN(C)C(=O)CCCOc1cccc(-c2nc3ccc(-c4nc5cc(N6CCN(C)CC6)ccc5[nH]4)cc3[nH]2)c1 | Toxic | Non-Toxic

The next lines start with the molecule.

Row | SMILES | Drug uptake [2] | Activity (r(CUG) repeat expansion [3]) | EC50 (r(CUG) repeat expansion [4]) | IC50 (r(CUG) repeat expansion [5]) | Activity (r(CUG) repeat expansion [6]) | Activity [1] | Activity [7]
5 | CCCN(CC(=O)N(CCCCNC)CC(=O)N(C)CC(=O)N(CCCNC(=O)CCCOc1cccc(-c2nc3ccc(-c4nc5cc(N6CCN(C)CC6)ccc5[nH]4)cc3[nH]2)c1)CC(N)=O)C(=O)CN(CCO)C(=O)CCCOc1cccc(-c2nc3ccc(-c4nc5cc(N6CCN(C)CC6)ccc5[nH]4)cc3[nH]2)c1 | Active |  |  |  |  | Non-Toxic | 
6 | CCCN(CC(=O)N(CCC)CC(=O)N(CCC)CC(=O)N(CCC)CC(=O)N(CC(N)=O)Cc1cn(CCCNC(=O)CCCOc2ccc(-c3nc4ccc(-c5nc6cc(N7CCN(C)CC7)ccc6[nH]5)cc4[nH]3)cc2)nn1)C(=O)CNCc1cn(CCCNC(=O)CCCOc2cccc(-c3nc4ccc(-c5nc6cc(N7CCN(C)CC7)ccc6[nH]5)cc4[nH]3)c2)nn1 | Active | inactive | 1.14 µM | 32.2 µM | 30% |  | 
7 | CNCCCCN(CC(=O)N(CCC(=O)N1CCCC1)CC(=O)N(CCCNC(=O)CCCOc1cccc(-c2nc3ccc(-c4nc5cc(N6CCN(C)CC6)ccc5[nH]4)cc3[nH]2)c1)CC(N)=O)C(=O)CN(CCO)C(=O)CN(CCC(=O)N1CCCC1)C(=O)CCCOc1cccc(-c2nc3ccc(-c4nc5cc(N6CCN(C)CC6)ccc5[nH]4)cc3[nH]2)c1 | Active |  |  |  |  | Non-Toxic | 

— ChEMBL document CHEMBL4706762, “Massively Parallel Optimization of the Linker Domain in Small Molecule Dimers Targeting a Toxic r(CUG) Repeat Expansion” (ACS Med Chem Lett, 2021)
